# In ChEMBL document CHEMBL1122725, “Luteinizing hormone-releasing hormone antagonists containing very hydrophobic amino acids” (1984):
# Non-standard residues stand in square brackets, D forms with d. Residues, ends and D or L forms follow the SMILES beside them. dPhe(4-Cl) = N[C@H](Cc1ccc(Cl)cc1)C(=O)O; dPhe(4-F) = N[C@H](Cc1ccc(F)cc1)C(=O)O; d2Nal = N[C@H](Cc1ccc2ccccc2c1)C(=O)O
# Key:
# Type in all cases: functional
# Rattus norvegicus [1] = assay: Evaluation of antagonistic potency by rat anti-ovulatory assay when administered in 50% propylene glycol / 0.9% saline vehicle
# Outline: (§1)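 Rats with at least two normal 4-day estrous cycles (daily vaginal lavage cytology, at least 12 days) given the analogue subcutaneously in vehicle, 50% propylene glycol/0.9% saline or Mazola corn oil, at noon on proestrus or on diestrus II (24 h earlier). On expected estrus morning, oviducts examined for ovulated eggs. ED50 from percent ovulating versus log-dose, usually three or more dose groups, 10 animals per group.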
# Rattus norvegicus [2] = species on record: Rattus norvegicus; assay: Duration of proestrus and the vehicle was 50% propylene glycol /0.9 % mazola corn oil; outline: as §1
# Rattus norvegicus [3] = species on record: Rattus norvegicus; assay: Duration of anti-ovulatory activity was measured at noon on diestrus II and the vehicle was 50% propylene glycol /0.9 % mazola corn oil; outline: as §1
# Rattus norvegicus [4] = assay: Evaluation of antagonistic potency by rat anti-ovulatory assay when administered in 50% propylene glycol / 0.9% mazola corn oil vehicle; outline: as §1
# Rattus norvegicus [5] = species on record: Rattus norvegicus; assay: Duration of anti-ovulatory activity was measured at noon on diestrus II and the vehicle was 50% propylene glycol /0.9 % saline; outline: as §1
structure (smiles),measurement,setting,value
CC(C)C[C@H](NC(=O)[C@@H](Cc1ccc2ccccc2c1)NC(=O)[C@H](Cc1ccc(O)cc1)NC(=O)[C@H](CO)NC(=O)[C@@H](Cc1ccc2ccccc2c1)NC(=O)[C@@H](Cc1ccc(F)cc1)NC(=O)[C@H](COCc1ccccc1)NC(=O)OC(C)(C)C)C(=O)N[C@@H](CCCN=C(N)N)C(=O)N1CCC[C@H]1C(=O)NCC(N)=O,ED50,Rattus norvegicus [1],400 ug injection-1
CCNC(=O)[C@@H]1CCCN1C(=O)[C@H](CCCN=C(N)N)NC(=O)[C@H](CC(C)C)NC(=O)[C@@H](CCCN=C(N)N)NC(=O)[C@H](Cc1ccc(O)cc1)NC(=O)[C@H](CO)NC(=O)[C@@H](Cc1ccc2ccccc2c1)NC(=O)[C@@H](Cc1ccc(Cl)cc1)NC(=O)[C@@H]1CCCN1C(C)=O,ED50,Rattus norvegicus [1],14 ug injection-1
CC(=O)N[C@H](Cc1ccc2ccccc2c1)C(=O)N[C@H](Cc1ccc(F)cc1)C(=O)N[C@H](Cc1c[nH]c2ccccc12)C(=O)N[C@@H](CO)C(=O)N[C@@H](Cc1ccc(O)cc1)C(=O)N[C@H](CCCN=C(N)N)C(=O)N[C@@H](CC(C)C)C(=O)N[C@@H](CCCN=C(N)N)C(=O)N1CCC[C@H]1C(=O)NCC(N)=O (Ac-[d2Nal][dPhe(4-F)][dW]SY[dR]LRPG-NH2),ED50,Rattus norvegicus [1],2.4 ug injection-1
same,ED50,Rattus norvegicus [2],1.1 µg
same,ED50,Rattus norvegicus [3],9 µg
CC(=O)N1CCC[C@H]1C(=O)N[C@H](Cc1ccc(Cl)cc1)C(=O)N[C@H](Cc1ccc2ccccc2c1)C(=O)N[C@@H](CO)C(=O)N[C@@H](Cc1ccc(O)cc1)C(=O)N[C@H](Cc1ccc2ccccc2c1)C(=O)N[C@@H](CC(C)C)C(=O)N[C@@H](CCCN=C(N)N)C(=O)N1CCC[C@H]1C(=O)NCC(N)=O,ED50,Rattus norvegicus [1],4.8 ug injection-1
same,ED50,Rattus norvegicus [4],3.6 ug injection-1
CC(=O)N[C@H](C(=O)N[C@H](Cc1ccc(F)cc1)C(=O)N[C@H](Cc1ccc2ccccc2c1)C(=O)N[C@@H](CO)C(=O)N[C@@H](Cc1ccc(O)cc1)C(=O)N[C@H](Cc1ccc2ccccc2c1)C(=O)N[C@@H](CC(C)C)C(=O)N[C@@H](CCCN=C(N)N)C(=O)N1CCC[C@H]1C(=O)NCC(N)=O)[C@@H](C)O,ED50,Rattus norvegicus [1],7 ug injection-1
same,ED50,Rattus norvegicus [4],4.5 ug injection-1
CC(=O)N1CCC[C@H]1C(=O)N[C@H](Cc1ccc(Cl)cc1)C(=O)N[C@H](Cc1ccccc1)C(=O)N[C@@H](CO)C(=O)N[C@@H](Cc1ccc(O)cc1)C(=O)N[C@H](Cc1ccc2ccccc2c1)C(=O)N[C@@H](CC(C)C)C(=O)N[C@@H](CCCN=C(N)N)C(=O)N1CCC[C@H]1C(=O)NCC(N)=O,ED50,Rattus norvegicus [1],5.6 ug injection-1
CC(=O)N[C@@H](CO)C(=O)N[C@H](Cc1ccc(F)cc1)C(=O)N[C@H](Cc1ccc2ccccc2c1)C(=O)N[C@@H](CO)C(=O)N[C@@H](Cc1ccc(O)cc1)C(=O)N[C@H](Cc1ccc2ccccc2c1)C(=O)N[C@@H](CC(C)C)C(=O)N[C@@H](CCCN=C(N)N)C(=O)N1CCC[C@H]1C(=O)NCC(N)=O,ED50,Rattus norvegicus [1],4.3 ug injection-1
same,ED50,Rattus norvegicus [4],1.4 ug injection-1
CC(=O)N1CCC[C@H]1C(=O)N[C@H](Cc1ccc(F)cc1)C(=O)N[C@H](Cc1ccccc1)C(=O)N[C@@H](CO)C(=O)N[C@@H](Cc1ccc(O)cc1)C(=O)N[C@H](Cc1ccc2ccccc2c1)C(=O)N[C@@H](CC(C)C)C(=O)N[C@@H](CCCN=C(N)N)C(=O)N1CCC[C@H]1C(=O)NCC(N)=O,ED50,Rattus norvegicus [1],12.2 ug injection-1
CC(C)C[C@H](NC(=O)[C@@H](Cc1ccc2ccccc2c1)NC(=O)[C@H](Cc1ccc(O)cc1)NC(=O)[C@H](CO)NC(=O)[C@@H](Cc1ccc2ccccc2c1)NC(=O)[C@@H](Cc1ccc(F)cc1)NC(=O)[C@@H]1CCCN1C=O)C(=O)N[C@@H](CCCN=C(N)N)C(=O)N1CCC[C@H]1C(=O)NCC(N)=O,ED50,Rattus norvegicus [1],3 ug injection-1
same,ED50,Rattus norvegicus [4],4.4 ug injection-1
CC(=O)N1CCC[C@H]1C(=O)N[C@H](Cc1ccc(F)cc1)C(=O)N[C@H](Cc1ccc2ccccc2c1)C(=O)N[C@@H](CO)C(=O)N[C@@H](Cc1ccc(O)cc1)C(=O)N[C@H](Cc1ccc(N)cc1)C(=O)N[C@@H](CC(C)C)C(=O)N[C@@H](CCCN=C(N)N)C(=O)N1CCC[C@H]1C(=O)NCC(N)=O,ED50,Rattus norvegicus [1],72 ug injection-1
CCNC(=O)[C@@H]1CCCN1C(=O)[C@H](CCCN=C(N)N)NC(=O)[C@H](CC(C)C)NC(=O)[C@@H](CCCN=C(N)N)NC(=O)[C@H](Cc1ccc(O)cc1)NC(=O)[C@H](CO)NC(=O)[C@@H](Cc1ccc2ccccc2c1)NC(=O)[C@@H](Cc1ccc(F)cc1)NC(=O)[C@@H]1CCCN1C(C)=O,ED50,Rattus norvegicus [1],32 ug injection-1
CC(=O)N[C@H](Cc1ccc(Cl)cc1)C(=O)N[C@H](Cc1ccc(Cl)cc1)C(=O)N[C@H](Cc1c[nH]c2ccccc12)C(=O)N[C@@H](CO)C(=O)N[C@@H](Cc1ccc(O)cc1)C(=O)N[C@H](CCCN=C(N)N)C(=O)N[C@@H](CC(C)C)C(=O)N[C@@H](CCCN=C(N)N)C(=O)N1CCC[C@H]1C(=O)N[C@H](C)C(N)=O (Ac-[dPhe(4-Cl)][dPhe(4-Cl)][dW]SY[dR]LRP[dA]-NH2),ED50,Rattus norvegicus [1],1.8 ug injection-1
same,ED50,Rattus norvegicus [2],1.2 µg
same,ED50,Rattus norvegicus [4],1.2 µg injection-1
same,ED50,Rattus norvegicus [3],5 µg
CC(=O)N1CCC[C@H]1C(=O)N[C@H](Cc1ccc(F)cc1)C(=O)N[C@H](Cc1ccc2ccccc2c1)C(=O)N[C@@H](CO)C(=O)N[C@@H](Cc1ccc(O)cc1)C(=O)N[C@H](Cc1ccc2ccccc2c1)C(=O)N[C@@H](CC(C)C)C(=O)N[C@@H](CCCN=C(N)N)C(=O)N1CCC[C@H]1C(=O)NCC(N)=O (stereo in doubt; 7),ED50,Rattus norvegicus [1],2.2 ug injection-1
same,ED50,Rattus norvegicus [4],4 µg
same,ED50,Rattus norvegicus [5],35 ug injection-1
same,ED50,Rattus norvegicus [3],140 µg
CCNC(=O)[C@@H]1CCCN1C(=O)[C@H](CCCN=C(N)N)NC(=O)[C@H](CC(C)C)NC(=O)[C@@H](Cc1ccc2ccccc2c1)NC(=O)[C@H](Cc1ccc(O)cc1)NC(=O)[C@H](CO)NC(=O)[C@@H](Cc1ccc2ccccc2c1)NC(=O)[C@@H](Cc1ccc(F)cc1)NC(=O)[C@@H]1CCCN1C(C)=O,ED50,Rattus norvegicus [1],3.4 ug injection-1
CC(=O)N[C@H](Cc1ccc2ccccc2c1)C(=O)N[C@H](Cc1ccc(F)cc1)C(=O)N[C@H](Cc1ccc2ccccc2c1)C(=O)N[C@@H](CO)C(=O)N[C@@H](Cc1ccc(O)cc1)C(=O)N[C@H](CCCN=C(N)N)C(=O)N[C@@H](CC(C)C)C(=O)N[C@@H](CCCN=C(N)N)C(=O)N1CCC[C@H]1C(=O)NCC(N)=O,ED50,Rattus norvegicus [1],16 ug injection-1
CC(=O)N[C@H](Cc1ccccc1)C(=O)N[C@H](Cc1ccc(Cl)cc1)C(=O)N[C@H](Cc1c[nH]c2ccccc12)C(=O)N[C@@H](CO)C(=O)N[C@@H](Cc1ccc(O)cc1)C(=O)N[C@H](Cc1c[nH]c2ccccc12)C(=O)N[C@@H](CC(C)C)C(=O)N[C@@H](CCCN=C(N)N)C(=O)N1CCC[C@H]1C(=O)NCC(N)=O,ED50,Rattus norvegicus [1],160 ug injection-1
same,ED50,Rattus norvegicus [4],74 ug injection-1
CC(=O)N[C@H](Cc1ccc(Cl)cc1)C(=O)N[C@H](Cc1ccc(Cl)cc1)C(=O)N[C@H](Cc1ccc2ccccc2c1)C(=O)N[C@@H](CO)C(=O)N[C@@H](Cc1ccc(O)cc1)C(=O)N[C@H](Cc1ccc2ccccc2c1)C(=O)N[C@@H](CC(C)C)C(=O)N[C@@H](CCCN=C(N)N)C(=O)N1CCC[C@H]1C(=O)NCC(N)=O,ED50,Rattus norvegicus [1],400 ug injection-1
